This is a sample that favours compounds with a hit; in the whole collection about 4.7% have one here.
ADAM10 inh = human ADAM10 inhibitors, primary screen, biochemical, QFRET, HTS; AID 720582, 2013; Disintegrin and metalloproteinase domain-containing protein 10 (Homo sapiens), O14672; hit rate 0.62% among 370,000; recombinant ADAM10, EDANS/DABCYL FRET peptide cleavage, 3 h; inhibition, % at 7 µM;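 active = inhibition above a per-campaign cutoff equal to the mean of compounds falling between control-based bounds plus 3 SD, cut at about 20% in these data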;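 also: 0% = DMSO wells while the 100% control is not disclosed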
MT1-MMP act inh = blockers of MT1-MMP proenzyme processing, primary screen, HT1080 RFP-PRO-GFP cells, GFP/RFP fluorescence; Matrix metalloproteinase-14 (Homo sapiens), P50281; GFP/RFP ratio fluorescence, overnight; percent of plate control window, DMSO zero; GFP/RFP ratio change, % at 20 µM; hit rate 0.061% among 360,000; AID 651647, 2012;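 active = GFP/RFP ratio change of at least 30% with cell ATP level not reduced by more than half and red fluorescence within 50% of control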
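Assay system: HT1080 cells carrying an RFP-PRO-GFP reporter | Dosing: Single dose of 20 µM compound, 1% DMSO final | Incubation: Cells overnight before dosing, compound overnight, 37 °C, 5% CO2 | Evaluation: GFP/RFP fluorescence ratio | Control set: DMSO and RFP-L50D-GFP cell wells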
MPTP block = mitochondrial permeability transition pore inhibitors, primary screen, biochemical, isolated mouse mitochondria, absorbance. Ca2+ swelling absorbance, 30 min. inhibition, % at 10 µM. hit rate 1.4% among 360,000;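 active = inhibition of 50% or more, scaled per plate between neutral and stimulator controls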;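 also: 0% = DMSO wells given calcium and 100% = 1 mM EGTA wells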
NR3A LBD binder = binders of NR3A ligand-binding domain, primary screen, biophysical, differential scanning fluorimetry, uHTS; Glutamate receptor ionotropic, NMDA 3A (GRIN3A) ligand-binding domain; NR3A LBD differential scanning fluorimetry, Tm shift; 0% = protein alone, 100% = glycine-bound protein; Tm shift relative to glycine control, % at 25 µM; hit rate 2.5% among 340,000; AID 1259313, 2017;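 active = melting temperature shift of at least 10% of the positive control shift, at one fixed dose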
SKN-1 inh = suppressors of acrylamide-induced Pgst-4::GFP reporter in worms, primary screen, SKN-1 inhibitor project, whole organism, uHTS, GFP/RFP fluorescence ratio, strain VP596. hit rate 0.49% among 360,000. inhibition, % at 21.8 µM. C. elegans VP596 Pgst-4::GFP/RFP ratio, 24 h;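 active = interference check ratio from 0.5 to 1.5 plus GFP to RFP signal ratio inhibition reaching or exceeding a fixed threshold, cut at about 30% in these data, passing the limit was not always enough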
ADAM17 inh = ADAM17 inhibitors, primary screen, biochemical, QFRET. hit rate 0.83% among 370,000. inhibition, % at 6.95 µM. recombinant ADAM17, EDANS/DABCYL FRET peptide cleavage;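 active = inhibition above the mean of compounds lying between control limits plus 3 SD, set per campaign, cut at about 8.5% in these data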;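 also: 0% = DMSO-only wells as the low control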
Target sequence (P78536 215-824 limits assumed): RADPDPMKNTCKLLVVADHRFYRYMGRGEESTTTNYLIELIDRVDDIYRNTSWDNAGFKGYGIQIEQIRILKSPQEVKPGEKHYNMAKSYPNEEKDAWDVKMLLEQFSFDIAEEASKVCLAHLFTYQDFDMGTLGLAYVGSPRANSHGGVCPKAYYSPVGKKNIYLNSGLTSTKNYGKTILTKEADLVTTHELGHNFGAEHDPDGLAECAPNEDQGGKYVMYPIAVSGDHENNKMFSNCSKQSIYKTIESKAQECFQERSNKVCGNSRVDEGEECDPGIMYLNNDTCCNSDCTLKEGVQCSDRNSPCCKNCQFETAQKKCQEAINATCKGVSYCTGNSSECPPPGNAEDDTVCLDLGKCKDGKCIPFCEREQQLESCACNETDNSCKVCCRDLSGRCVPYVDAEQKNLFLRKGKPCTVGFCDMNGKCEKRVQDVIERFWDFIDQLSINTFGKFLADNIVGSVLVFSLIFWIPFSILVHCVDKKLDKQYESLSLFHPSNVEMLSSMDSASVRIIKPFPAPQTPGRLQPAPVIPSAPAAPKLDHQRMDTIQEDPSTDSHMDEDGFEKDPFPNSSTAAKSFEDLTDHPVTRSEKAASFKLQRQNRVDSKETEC
An asterisk follows results filed as active; . = no result given.

SMILES | ADAM10 inh | MT1-MMP act inh | MPTP block | NR3A LBD binder | SKN-1 inh | ADAM17 inh
Cc1ccc(-c2nc(-c3ccncc3)no2)cc1 | 5 | 2 | 0 | -2 | 42* | -2
COc1ccc(S(=O)(=O)NC2CCCCC2)cc1F | -7 | -1 | 0 | 3 | 15 | -3
COc1ccc2[nH]cc(/C=C/C(=O)c3ccccc3)c2c1 | -2 | -3 | 6 | 29* | 9 | -1
COc1cccc(/C=C(\CC(=O)O)c2nc3ccccc3s2)c1 | -24 | -7 | -2 | 1 | -4 | -9
O=C(Nc1nc(-c2ccccn2)cs1)Nc1ccc(F)cc1F | -2 | 2 | 0 | 14* | 6 | -3
CCOC(=O)c1cc2cc3ccccc3cc2[nH]1 | -316 | -1 | 9 | -20 | 40* | -122
CCOc1ccc2c(CC)cc(=O)oc2c1OCC | -95 | 13 | -2 | 2 | 7 | -28
Cc1cccc(C)c1Nc1nnc(SCC(=O)Nc2ncc(C(F)(F)F)cc2Cl)s1 | -2 | -3 | -14 | 12* | 1 | -2
COc1ccc(CCN=C(C)c2cc(C)c(C)cc2O)cc1OC | 3 | -1 | 0 | 15* | 3 | 0
O=C(Cc1ccccc1C(=O)O)Nc1cccc2ccccc12 | -128 | 3 | 0 | -1 | 1 | -45
COc1ccc(/C=C/C(=O)c2ccc(O)cc2)cc1 | -97 | 0 | 1 | 11* | -4 | -17
Nc1ccccc1C(=O)NCc1ccc(Cl)cc1 | -439 | 4 | 0 | 12* | 11 | -138
CCOc1ccc(Br)cc1C1=CC(=O)C[C@H](c2ccc(OC)cc2)C1 | 2 | -1 | 0 | 16* | -14 | -2
CCCCn1c(N)c(N(CC(C)C)C(=O)c2cccc(OCc3ccccc3)c2)c(=O)[nH]c1=O | -7 | -3 | 0 | -3 | 0 | -5
Cc1cc(C)cc(N2C(=O)c3nccnc3C2=O)c1 | -5 | -2 | 2 | 14* | 13 | 1
CCC(O)c1cc2c(cc1NC(=O)c1cccs1)OCCO2 (stereo not drawn) | 6 | 3 | -1 | -1 | -4 | 1
C=C(C)COc1ccc(-c2[nH]ncc2Oc2ccccc2OC)c(O)c1 | -8 | 4 | 12 | 16* | 11 | -4
Cc1ccc(OCC(=O)N/N=C/c2cn[nH]c2-c2ccc(Cl)c(Cl)c2)cc1 | 9 | -5 | 5 | -8 | 9 | 1
CC(C)c1cc(C(C)C)n2nc(N)nc2n1 | -10 | 0 | 1 | 10* | 17 | -6
CCC(C)NS(=O)(=O)c1ccc(NC(=O)C2CCCO2)cc1 (stereo not drawn) | 10 | 1 | 2 | -3 | 9 | 0
CC(C)=CCC/C(C)=C/CNC(=O)C[C@H]1C[C@H](C(=O)N2CCOCC2)[C@@]2(CCC3CCCC3)c3[nH]c4cc(CCC(=O)N(C)C)ccc4c3CCN2C1=O | -3 | -19 | -1 | -6 | -8 | -1
COc1ccc(OC)c2c1sc(=NC(=O)C1CC1)n2C | 0 | 13 | 1 | 0 | 6 | -9
Cc1nnc2sc(SCc3cccc(Cl)c3)nn2c1=O | 1 | -5 | -1 | -2 | 1 | 0
COc1ccc(-c2nn(CC(=O)Nc3ccc(Cl)c(Cl)c3)c(=O)c3ccccc23)cc1 | 8 | 0 | -2 | 4 | 39* | -3
COc1cc(/C=C(\C#N)c2nc3ccc(C)cc3[nH]2)c([N+](=O)[O-])cc1OC | -18 | -2 | 0 | -6 | 17 | -12
SMILES | ADAM10 inh | MT1-MMP act inh | MPTP block | NR3A LBD binder | SKN-1 inh | ADAM17 inh
CCOC(=O)c1ccc(NS(=O)(=O)c2cc(-c3nnnn3C(C)C)ccc2OC)cc1 | 8 | 5 | 3 | -6 | 3 | -1
COc1cccc(C(C[N+](=O)[O-])c2c(C)[nH]n(-c3ccccc3)c2=O)c1 (stereo not drawn) | -2 | -2 | 1 | 3 | -9 | 0
O=C(NCCc1ccccc1)C1=CCN(S(=O)(=O)c2ccccc2)CC1 | -5 | -2 | 0 | -1 | -5 | -3
N#Cc1nc(-c2ccc(OCc3ccc(Cl)cc3)cc2)oc1NCCCn1ccnc1 | -3 | 4 | 1 | 17* | 6 | -1
CC1(C2CCCC2)NC(=O)NC1=O (stereo not drawn) | -10 | 8 | 0 | 0 | 3 | -6
Cc1ccc(C(=O)Nc2nc(-c3ccccn3)cs2)o1 | -10 | 9 | 0 | 8 | 8 | -7
NC(=O)C1CCCN(C(=O)CCCNC(=O)c2ccc(Cl)cc2)C1 (stereo not drawn) | -1 | 3 | -2 | 3 | 1 | 0
CCOc1cc(C)c(S(=O)(=O)N2CCCCC2)cc1C | -1 | -2 | 2 | -2 | 8 | -3
COc1cc(C(=O)N2C[C@@H]3CCC[C@H]2C3)ccc1OC1CCN(C(C)=O)CC1 | 1 | -1 | -1 | 1 | 4 | 3
Cc1ccc(NC(=O)CSCC(=O)Nc2ccc(N3CCOCC3)cc2N2CCOCC2)cc1 | -2 | -3 | 4 | 1 | -6 | 0
O=C(Nc1ccc2nc(-c3ccc(Br)o3)[nH]c2c1)c1cccs1 | 1 | 5 | 0 | 21* | 5 | -3
COCCOc1ccc(C(F)(F)F)cc1NC(=O)COC(=O)Cc1c[nH]c2ccccc12 | -9 | 2 | 1 | 21* | -2 | 0
CC(C)(C)c1ccc(S(=O)(=O)N2CCN(CC(O)COCC3CCCO3)CC2)cc1 (stereo not drawn) | -2 | 1 | -1 | -2 | 16 | 0
Cc1cc(Cl)c(S(=O)(=O)N2CCN(c3ccc(F)cc3)CC2)cc1OCC(N)=O | 4 | 1 | -2 | 2 | 7 | -3
CCOc1cc(NC(=O)c2cccs2)c(OCC)cc1NC(=O)c1ccccn1 | -2 | 7 | 1 | 0 | 10 | -5
CN(C(=O)CSc1nc2ccccc2n1CCc1ccccc1)C1CCS(=O)(=O)C1 (stereo not drawn) | 3 | 1 | 1 | 14* | 4 | -6
O=C(c1ccc(COc2ccc(Br)cc2)o1)N1N=C(C(F)F)CC1(O)C(F)F (stereo not drawn) | 18 | 4 | 49 | 19* | 6 | 6
COc1cc(Br)cc(/C=N/NC(=O)Cc2ccc(C(F)(F)F)cc2[N+](=O)[O-])c1O | 6 | 13 | 16 | 25* | 8 | 0
COc1cc(C(=O)NC(C)c2ccc(S(N)(=O)=O)cc2)ccc1OCC(=O)N1CCOCC1 (stereo not drawn) | 4 | 4 | 1 | 11* | 2 | -2
Cc1cc(SCC(=O)Nc2ccc(O)cc2)n2ncc(-c3ccccc3)c2n1 | -41 | 2 | 4 | 27* | -2 | -19
